Results: publication PMC7594119 (ACS Omega, 2020)

Assays:
CDK6 [1] = molecular target: T1, CDK6 (Homo sapiens, UniProt Q00534); experiment: Kinase inhibition; assay type: biochemical
How it was run: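 Purified recombinant CDK6 (pET28a+, E. coli Codon+ expression, Ni-NTA) at 1 μM was incubated with 50 μM fresh ATP and increasing test compound (0–10 μM) for 1 h at 25 °C. Malachite green stopped the reaction, with colour developed 15–20 min at room temperature.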

CDK6 [2] = molecular target: T1, CDK6; experiment: Fluorescence quenching binding studies with CDK6; conditions: for Kq (bimolecular quenching rate constant): Kq=Ksv/τ0; for ΔG: van't Hoff; for Kd: K (binding constant, modified Stern–Volmer)
CDK6 [3] = molecular target: T1, CDK6; experiment: Isothermal titration calorimetry with CDK6; conditions: ITC, 25 °C, one binding site model
How it was run: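 Recombinant CDK6 was expressed from pET28a+ in E. coli Codon+ cells (IPTG induction at 18 °C) and purified on Ni-NTA. Protein was dialysed against 25 mM Tris, 200 mM MgCl2, with ligand dissolved in the same buffer and 1% v/v DMSO added to protein. At 25 °C, 500 μM test compound in the syringe was titrated into 15 μM CDK6. Buffer-titration heats were subtracted before fitting n, ΔH and Ka.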

MCF-7 cells [4] = experiment: Cell viability MTT assay, MCF-7; assay type: cell-based; conditions: Homo sapiens, MCF7, 72 h, read-out: IC50, cell viability
How it was run: (§1)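 Cells were seeded at 5000–5500/well in 96-well plates and exposed to test compound (0–250 μM) for 72 h. MTT (from 5 mg/mL stock in PBS, pH 7.4) was added for 4–5 h. Formazan was dissolved in DMSO and OD read at 570 nm, then converted to % viability. Data are mean ±SD, n = 3.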

A549 cells [5] = experiment: Cell viability MTT assay, A549; assay type: cell-based; conditions: Homo sapiens, A549, 72 h, read-out: IC50, cell viability
How it was run: as §1

MCF-7 cells [6] = experiment: Annexin-V/PI staining apoptosis, MCF-7; assay type: cell-based; conditions: MCF-7, IC50 concentration, 48 h
How it was run: (§2)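 MCF-7 and A549 cells were treated with test compound or vehicle for 48 h, then harvested. They were stained with annexin-V/PI and analysed by flow cytometry to quantify apoptotic cells.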

A549 cells [7] = experiment: Annexin-V/PI staining apoptosis, A549; assay type: cell-based, human; conditions: A549, IC50 concentration, 48 h
How it was run: as §2

[8] = test system: CDK6 expression in MCF-7 cells; experiment: CDK6 protein expression; assay type: cell-based; conditions: MCF-7, IC50 dose
How it was run: (§3)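 MCF-7 and A549 cells were treated with test compound or vehicle for a stipulated time, then harvested by trypsinization. They were lysed in RIPA buffer and protein was quantified by BCA. CDK6 was detected by Western blot with anti-CDK6 antibody, and band intensity was normalized to β-actin loading control.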

[9] = test system: CDK6 expression in A549 cells; experiment: CDK6 protein expression; assay type: cell-based, human; conditions: A549, IC50 dose
How it was run: as §3

MCF-7 cells [10] = experiment: ROS determination; assay type: cell-based; conditions: MCF-7, IC50 dose, 5–6 h
How it was run: (§4)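 MCF-7 and A549 cells were treated with test compound or DMSO vehicle for 5–6 h. They were then loaded with 10 μM H2DCFDA for 30 min, trypsinized, and washed twice with PBS. Total ROS was measured by flow cytometry.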

A549 cells [11] = experiment: ROS determination; assay type: cell-based, human; conditions: A549, IC50 dose, 5–6 h
How it was run: as §4

MCF-7 cells [12] = experiment: Colony formation assay, MCF-7; assay type: cell-based; conditions: MCF-7, IC50 concentration, 8–10 days
How it was run: (§5)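 MCF-7 or A549 cells were plated at about 1000–1500 cells/well in 6-well plates. They were treated with test compound for 8–10 days at 37 °C, 5% CO2, with DMSO as vehicle control. Colonies were fixed with 100% methanol, stained with crystal violet, and counted by image analysis relative to vehicle.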

A549 cells [13] = experiment: Colony formation assay, A549; assay type: cell-based, human; conditions: A549, IC50 concentration, 8–10 days
How it was run: as §5

[14] = van't Hoff plot over 15, 25, 30 °C, same value printed at each temperature

T1 sequence (Q00534 whole entry): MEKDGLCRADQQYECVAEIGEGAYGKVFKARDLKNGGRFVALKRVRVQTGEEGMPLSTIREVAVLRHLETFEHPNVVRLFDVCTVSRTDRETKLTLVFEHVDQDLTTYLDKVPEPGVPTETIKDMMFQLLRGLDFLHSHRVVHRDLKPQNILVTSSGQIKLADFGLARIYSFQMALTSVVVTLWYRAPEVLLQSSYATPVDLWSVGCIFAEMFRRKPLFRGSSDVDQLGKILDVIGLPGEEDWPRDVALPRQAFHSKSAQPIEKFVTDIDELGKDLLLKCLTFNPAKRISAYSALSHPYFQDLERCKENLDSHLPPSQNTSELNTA

O=c1c(O)c(-c2ccc(O)c(O)c2)oc2cc(O)cc(O)c12 [quercetin]
IC50 (CDK6 [1]): 5.89 µM
Ksv (Stern–Volmer constant) (CDK6 [2]; 15 °C): 16.3 10^4 M^–1
n (number of binding sites) (CDK6 [2]; 15 °C): 1.35
Kq (bimolecular quenching rate constant) (CDK6 [2]; 15 °C): 6.03 10^13 M^–1 s^–1
ΔG (CDK6 [2]; 15 °C): –9.400 kcal mol^–1
Ksv (Stern–Volmer constant) (CDK6 [2]; 25 °C): 13.6 10^4 M^–1
TΔS (CDK6 [2]; 25 °C): 2.46 kcal mol^–1
n (number of binding sites) (CDK6 [2]; 25 °C): 1.33
Kq (bimolecular quenching rate constant) (CDK6 [2]; 25 °C): 5.03 10^13 M^–1 s^–1
ΔG (CDK6 [2]; 25 °C): –9.482 kcal mol^–1
Ksv (Stern–Volmer constant) (CDK6 [2]; 30 °C): 12.2 10^4 M^–1
TΔS (CDK6 [2]; 30 °C): 2.50 kcal mol^–1
n (number of binding sites) (CDK6 [2]; 30 °C): 1.33
Kq (bimolecular quenching rate constant) (CDK6 [2]; 30 °C): 4.51 10^13 M^–1 s^–1
ΔG (CDK6 [2]; 30 °C): –9.524 kcal mol^–1
Kd (CDK6 [2]; 15 °C): 0.0769 µM
Kd (CDK6 [2]; 25 °C): 0.104 µM
Kd (CDK6 [2]; 30 °C): 0.143 µM
ΔH (CDK6 [2]; [14]): –7.019 kcal mol^–1
ΔS (CDK6 [2]; [14]): 8.267 cal mol^–1 K^–1
ΔH (CDK6 [3]): -112 ± 0.457 kcal/mol
ΔS (CDK6 [3]): −351 cal/mol/deg
IC50 (MCF-7 cells [4]): 41.8 ± 2.21 µM
IC50 (A549 cells [5]): 52.4 ± 2.44 µM
cells in which apoptosis is induced (MCF-7 cells [6]): ~21.10%
cells in which apoptosis is induced (A549 cells [7]): ~16.22%
effect on CDK6 expression [8]: decreases the CDK6 expression
effect on CDK6 expression [9]: decreases the CDK6 expression
effect on ROS production (MCF-7 cells [10]): decreases the production of ROS
effect on ROS production (A549 cells [11]): decreases the production of ROS
effect on colonization (colony formation) (MCF-7 cells [12]): significantly decreases the colonization
effect on colonization (colony formation) (A549 cells [13]): significantly decreases the colonization
